# From ChEMBL document CHEMBL5058577, “EUbOPEN Chemogenomics Library 2 (Multiplex)” (2022)
# System: U2OS
# Assay: Multiplex assay against U2OS
# Assay type: toxicity, cell-based
# Details: human
# Outline: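 Compound was added to live cells that had been stained at seeding with Hoechst33342, BioTracker Green Microtubule Cytoskeleton Dye, MitoTracker Red and Annexin V Alexa Fluor 680, and imaging followed on a CQ1 microscope at 37°C and 5% CO2. CellPathfinder machine-learning gating divided cells into Hoechst high-intensity objects or normal cells, normal cells into healthy, pyknosed or fragmented nuclei, and pyknosed cells into mitotic or apoptotic. Tubulin, mitochondrial-mass and membrane-permeability phenotypes are per cents of healthy-nucleus cells.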
# [1] = 12 h, 1 µM, compound concentration 1 uM, replicate 1
# [2] = 12 h, 1 µM, compound concentration 1 uM, replicate 2
# [3] = 12 h, 10 µM, compound concentration 10 uM, replicate 1
# [4] = 12 h, 10 µM, compound concentration 10 uM, replicate 2
# [5] = 24 h, 1 µM, compound concentration 1 uM, replicate 1
# [6] = 24 h, 1 µM, compound concentration 1 uM, replicate 2
# [7] = 24 h, 10 µM, compound concentration 10 uM, replicate 1
# [8] = 24 h, 10 µM, compound concentration 10 uM, replicate 2
# [9] = 48 h, 1 µM, compound concentration 1 uM, replicate 1
# [10] = 48 h, 1 µM, compound concentration 1 uM, replicate 2
# [11] = 48 h, 10 µM, compound concentration 10 uM, replicate 1
# [12] = 48 h, 10 µM, compound concentration 10 uM, replicate 2
compound,measurement,setting,value
CN1CCN(c2ccc(Nc3c4ccccc4nc4ccccc34)cc2)CC1.Cl.Cl.O,Population Apoptotic (%),[1],100%
same,Population Fragmented Nuclei (%),[1],25%
same,Population Healthy Nuclei (%),[1],65%
same,Population Hoechst High Intensity Objects (%),[1],0%
same,Population Membrane Permeable-Phenotype (%),[1],19%
same,Population Mitochondria Different-Phenotype (%),[1],7%
same,Population Mitotic Cells (%),[1],0%
same,Population Normal (%),[1],99%
same,Population Pyknosed Nuclei (%),[1],8%
same,Population Tubulin-Different-Phenotype (%),[1],17%
same,Total Cell Count,[1],193
same,Population Apoptotic (%),[2],87%
same,Population Fragmented Nuclei (%),[2],23%
same,Population Healthy Nuclei (%),[2],69%
same,Population Membrane Permeable-Phenotype (%),[2],14%
same,Population Mitochondria Different-Phenotype (%),[2],13%
same,Population Mitotic Cells (%),[2],12%
same,Population Normal (%),[2],100%
same,Population Pyknosed Nuclei (%),[2],7%
same,Population Tubulin-Different-Phenotype (%),[2],13%
same,Total Cell Count,[2],107
same,Population Apoptotic (%),[3],93%
same,Population Fragmented Nuclei (%),[3],54%
same,Population Healthy Nuclei (%),[3],38%
same,Population Hoechst High Intensity Objects (%),[3],0%
same,Population Membrane Permeable-Phenotype (%),[3],65%
same,Population Mitochondria Different-Phenotype (%),[3],95%
same,Population Mitotic Cells (%),[3],6%
same,Population Normal (%),[3],99%
same,Population Pyknosed Nuclei (%),[3],7%
same,Population Tubulin-Different-Phenotype (%),[3],82%
same,Total Cell Count,[3],213
same,Population Apoptotic (%),[4],100%
same,Population Fragmented Nuclei (%),[4],62%
same,Population Healthy Nuclei (%),[4],31%
same,Population Hoechst High Intensity Objects (%),[4],2%
same,Population Membrane Permeable-Phenotype (%),[4],70%
same,Population Mitochondria Different-Phenotype (%),[4],100%
same,Population Mitotic Cells (%),[4],0%
same,Population Normal (%),[4],97%
same,Population Pyknosed Nuclei (%),[4],6%
same,Population Tubulin-Different-Phenotype (%),[4],85%
same,Total Cell Count,[4],132
same,Population Apoptotic (%),[5],92%
same,Population Fragmented Nuclei (%),[5],28%
same,Population Healthy Nuclei (%),[5],64%
same,Population Hoechst High Intensity Objects (%),[5],1%
same,Population Membrane Permeable-Phenotype (%),[5],10%
same,Population Mitochondria Different-Phenotype (%),[5],6%
same,Population Mitotic Cells (%),[5],7%
same,Population Normal (%),[5],98%
same,Population Pyknosed Nuclei (%),[5],6%
same,Population Tubulin-Different-Phenotype (%),[5],7%
same,Total Cell Count,[5],200
same,Population Apoptotic (%),[6],100%
same,Population Fragmented Nuclei (%),[6],29%
same,Population Healthy Nuclei (%),[6],60%
same,Population Hoechst High Intensity Objects (%),[6],4%
same,Population Membrane Permeable-Phenotype (%),[6],5%
same,Population Mitochondria Different-Phenotype (%),[6],12%
same,Population Mitotic Cells (%),[6],0%
same,Population Normal (%),[6],95%
same,Population Pyknosed Nuclei (%),[6],10%
same,Population Tubulin-Different-Phenotype (%),[6],6%
same,Total Cell Count,[6],124
same,Population Apoptotic (%),[7],100%
same,Population Fragmented Nuclei (%),[7],46%
same,Population Healthy Nuclei (%),[7],42%
same,Population Hoechst High Intensity Objects (%),[7],4%
same,Population Membrane Permeable-Phenotype (%),[7],85%
same,Population Mitochondria Different-Phenotype (%),[7],96%
same,Population Mitotic Cells (%),[7],0%
same,Population Normal (%),[7],95%
same,Population Pyknosed Nuclei (%),[7],11%
same,Population Tubulin-Different-Phenotype (%),[7],90%
same,Total Cell Count,[7],205
same,Population Apoptotic (%),[8],90%
same,Population Fragmented Nuclei (%),[8],69%
same,Population Healthy Nuclei (%),[8],23%
same,Population Hoechst High Intensity Objects (%),[8],10%
same,Population Membrane Permeable-Phenotype (%),[8],96%
same,Population Mitochondria Different-Phenotype (%),[8],100%
same,Population Mitotic Cells (%),[8],10%
same,Population Normal (%),[8],89%
same,Population Pyknosed Nuclei (%),[8],7%
same,Population Tubulin-Different-Phenotype (%),[8],100%
same,Total Cell Count,[8],148
same,Population Apoptotic (%),[9],87%
same,Population Fragmented Nuclei (%),[9],36%
same,Population Healthy Nuclei (%),[9],52%
same,Population Hoechst High Intensity Objects (%),[9],4%
same,Population Membrane Permeable-Phenotype (%),[9],6%
same,Population Mitochondria Different-Phenotype (%),[9],4%
same,Population Mitotic Cells (%),[9],12%
same,Population Normal (%),[9],95%
same,Population Pyknosed Nuclei (%),[9],10%
same,Population Tubulin-Different-Phenotype (%),[9],3%
same,Total Cell Count,[9],231
same,Population Apoptotic (%),[10],100%
same,Population Fragmented Nuclei (%),[10],40%
same,Population Healthy Nuclei (%),[10],47%
same,Population Hoechst High Intensity Objects (%),[10],5%
same,Population Membrane Permeable-Phenotype (%),[10],19%
same,Population Mitochondria Different-Phenotype (%),[10],7%
same,Population Mitotic Cells (%),[10],0%
same,Population Normal (%),[10],94%
same,Population Pyknosed Nuclei (%),[10],12%
same,Population Tubulin-Different-Phenotype (%),[10],9%
same,Total Cell Count,[10],147
same,Population Apoptotic (%),[11],96%
same,Population Fragmented Nuclei (%),[11],53%
same,Population Healthy Nuclei (%),[11],30%
same,Population Hoechst High Intensity Objects (%),[11],18%
same,Population Membrane Permeable-Phenotype (%),[11],91%
same,Population Mitochondria Different-Phenotype (%),[11],90%
same,Population Mitotic Cells (%),[11],3%
same,Population Normal (%),[11],81%
same,Population Pyknosed Nuclei (%),[11],15%
same,Population Tubulin-Different-Phenotype (%),[11],93%
same,Total Cell Count,[11],243
same,Population Apoptotic (%),[12],100%
same,Population Fragmented Nuclei (%),[12],76%
same,Population Healthy Nuclei (%),[12],19%
same,Population Hoechst High Intensity Objects (%),[12],15%
same,Population Membrane Permeable-Phenotype (%),[12],100%
same,Population Mitochondria Different-Phenotype (%),[12],96%
same,Population Mitotic Cells (%),[12],0%
same,Population Normal (%),[12],84%
same,Population Pyknosed Nuclei (%),[12],4%
same,Population Tubulin-Different-Phenotype (%),[12],100%
same,Total Cell Count,[12],173
